Measured values: ChEMBL document CHEMBL4373718, “Germacrane Sesquiterpenoids as a New Type of Anticardiac Fibrosis Agent Targeting Transforming Growth Factor β Type I Receptor” (J Med Chem, 2019)
Active and inactive are the calls of the source. No cut-off for these calls is given here.

Legend:
[1] = target: T1, TGF-beta receptor type-1 (Rattus norvegicus) (UniProt P80204); experiment: Inhibition of TGFbeta1 receptor in TGFbeta1-stimulated Sprague-Dawley rat cardiac fibroblasts assessed as reduction in alpha-SMA expression measured after 12 hrs by Western blot analysis
T1 sequence (whole entry): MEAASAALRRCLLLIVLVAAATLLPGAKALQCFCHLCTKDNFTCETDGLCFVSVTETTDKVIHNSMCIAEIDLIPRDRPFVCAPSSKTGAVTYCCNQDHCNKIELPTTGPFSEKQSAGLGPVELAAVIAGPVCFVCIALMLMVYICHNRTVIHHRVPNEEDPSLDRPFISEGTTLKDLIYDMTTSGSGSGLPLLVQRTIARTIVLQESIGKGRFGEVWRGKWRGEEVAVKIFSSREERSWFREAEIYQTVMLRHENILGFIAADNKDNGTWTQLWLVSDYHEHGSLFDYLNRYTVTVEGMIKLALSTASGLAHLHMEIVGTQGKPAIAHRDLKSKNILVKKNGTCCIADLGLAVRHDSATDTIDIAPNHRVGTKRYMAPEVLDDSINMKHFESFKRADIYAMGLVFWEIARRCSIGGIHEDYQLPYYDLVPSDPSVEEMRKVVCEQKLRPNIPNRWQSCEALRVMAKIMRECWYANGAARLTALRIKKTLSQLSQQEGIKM
How it was run: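 Primary rat cardiac fibroblasts (passages 2–4, 3×10^5 per well) treated with compound plus 10 ng/mL TGFβ1 for 12 h; tested at 2.5, 5 and 10 µM. Lysates run on 10% SDS-PAGE (30 µg protein), probed for FN, α-SMA and collagen I/III, and quantified by densitometry against GAPDH. N=3 independent experiments.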

[2] = Effect on total Smad3 expression in TGFbeta1-stimulated Sprague-Dawley rat cardiac fibroblasts at 10 uM measured after 5 to 30 mins by Western blot analysis; format: ADME
[3] = target: T1, TGF-beta receptor type-1 (Rattus norvegicus); experiment: Inhibition of TGFbeta1 receptor in TGFbeta1-stimulated Sprague-Dawley rat cardiac fibroblasts assessed as reduction in Smad3 phosphorylation at 10 uM measured after 5 to 30 mins by Western blot analysis
[4] = target: T1, TGF-beta receptor type-1 (Rattus norvegicus); experiment: Inhibition of TGFbeta1 receptor in TGFbeta1-stimulated Sprague-Dawley rat cardiac fibroblasts assessed as reduction in Smad3 nuclear translocation at 10 uM measured after 5 mins by Western blot analysis
How it was run: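 Primary rat cardiac fibroblasts treated with 10 µM compound plus 10 ng/mL TGFβ1 for 5 min. Nuclear and cytosolic fractions separated with a kit and Smad2/Smad3 measured by Western blot.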

[5] = target: T1, TGF-beta receptor type-1 (Rattus norvegicus); experiment: Inhibition of TGFbeta1 receptor in TGFbeta1-stimulated Sprague-Dawley rat cardiac fibroblasts assessed as reduction in Smad2 nuclear translocation at 10 uM measured after 5 mins by DAPI staining-based laser confocal microscopic analysis
How it was run: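 Primary rat cardiac fibroblasts treated with 10 µM compound plus 10 ng/mL TGFβ1 for 5 min. Fixed in 4% PFA, permeabilized with 0.1% Triton X-100, blocked with goat serum. Stained with anti-Smad2 or anti-Smad3 overnight at 4 °C, then Alexa 594 secondary and DAPI nuclear stain. Imaged by confocal microscopy.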

[6] = test system: Rattus norvegicus; experiment: Antifibrotic activity in abdominal aortic constriction Sprague-Dawley rat model of cardiac fibrosis assessed as decrease in heart fibronectin level at 5 mg/kg, ip administered once daily for 4 weeks measured post-last dose by immunohistochemical analysis relative to control; format: functional; design: scale not given: the % may be the effect or the level left
How it was run: (§1)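 Male SD rats (200–250 g) with abdominal aortic constriction (suture tied over a 21-G probe above the renal arteries), under pentobarbital 30 mg/kg ip. Dosed ip daily for 4 weeks. Vehicle was saline with 0.5% DMSO and 5% Kolliphor HS 15. Groups: sham, AAC, AAC+nifedipine 10 mg/kg, n=8 each. Formalin-fixed paraffin sections 4 µm thick; FN and α-SMA by immunohistochemistry, collagen by Masson's trichrome; stained area measured.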

[7] = test system: Rattus norvegicus; experiment: Antifibrotic activity in abdominal aortic constriction Sprague-Dawley rat model of cardiac fibrosis assessed as decrease in heart collagen level at 5 mg/kg, ip administered once daily for 4 weeks measured post-last dose by Masson's trichrome staining-based histological analysis relative to control; format: functional; design: scale not given: the % may be the effect or the level left; how it was run: as §1
[8] = test system: Rattus norvegicus; experiment: Antifibrotic activity in abdominal aortic constriction Sprague-Dawley rat model of cardiac fibrosis assessed as down regulation of collagen expression in heart at 5 mg/kg, ip administered once daily for 4 weeks measured post-last dose by Western blot analysis; format: functional, organism-based
How it was run: (§2)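 AAC rats dosed ip daily for 4 weeks, n=8 per group. Hearts homogenized in lysis buffer with protease and phosphatase inhibitors and spun at 12,000 rpm for 30 min at 4 °C. Nuclear and cytoplasmic fractions prepared with a kit. Protein measured by BCA; 30 µg run on 10% SDS-PAGE, transferred to PVDF and immunoblotted; bands quantified by densitometry.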

[9] = test system: Rattus norvegicus; experiment: Antifibrotic activity in abdominal aortic constriction Sprague-Dawley rat model of cardiac fibrosis assessed as reduction in Smad2 phosphorylation in heart at 5 mg/kg, ip administered once daily for 4 weeks measured post-last dose by Western blot analysis; format: functional, organism-based; how it was run: as §2
[10] = test system: Rattus norvegicus; experiment: Antifibrotic activity in abdominal aortic constriction Sprague-Dawley rat model of cardiac fibrosis assessed as reduction in Smad3 nuclear translocation in heart at 5 mg/kg, ip administered once daily for 4 weeks measured post-last dose by Western blot analysis; format: functional, organism-based; how it was run: as §2
[11] = test system: Rattus norvegicus; experiment: Antifibrotic activity in abdominal aortic constriction Sprague-Dawley rat model of cardiac fibrosis assessed as systolic left ventricular anterior wall thickness at 5 mg/kg, ip administered once daily for 4 weeks measured post-last dose by echocardiography (reference value: 3.92 +/- 0.42 mm); format: functional
[12] = test system: Rattus norvegicus; experiment: Antifibrotic activity in abdominal aortic constriction Sprague-Dawley rat model of cardiac fibrosis assessed as diastolic left ventricular internal diameter at 5 mg/kg, ip administered once daily for 4 weeks measured post-last dose by echocardiography (reference value: 7.60 +/- 0.63 mm); format: functional
[13] = test system: Rattus norvegicus; experiment: Antifibrotic activity in abdominal aortic constriction Sprague-Dawley rat model of cardiac fibrosis assessed as systolic left ventricular internal diameter at 5 mg/kg, ip administered once daily for 4 weeks measured post-last dose by echocardiography (reference value: 3.99 +/- 0.41 mm); format: functional

inhibition [1]: Dose-dependent effect
inhibition [3]: Active
inhibition [4]: Active
inhibition [5]: Active
Structure (SMILES): C=C(C)[C@@H]1C/C=C(\C)C(=O)CCC2=C[C@@H]1OC2=O
Activity [2]: Non-Toxic
Activity [6]: 90.7%
Activity [7]: 65.6%
Activity [8]: Active
Activity [9]: Active
Activity [10]: Active
Activity [11]: 3.46 mm
Activity [12]: 8.3 mm
Activity [13]: 4.74 mm
